Source: ChEMBL document CHEMBL3425481, “Design, synthesis and anticancer activity of matrine-1H-1,2,3-triazole-chalcone conjugates” (Bioorg Med Chem Lett, 2015)
Activity calls are given as the source filed them. The calls are words filed in the database; no cut-off is given here.

What was measured:
A549 [1] = assay: Induction of apoptosis in human A549 cells assessed as necrosis cells level at IC50 incubated for 24 hrs by Annexin V-FITC/propidium iodide double staining based flow cytometry (reference value: 0.042%); format: functional
A549 [2] = assay: Induction of apoptosis in human A549 cells assessed as viable cells level at 2 times antiproliferative IC50 incubated for 24 hrs by Annexin V-FITC/propidium iodide double staining based flow cytometry (reference value: 99.7%); format: functional
A549 [3] = assay: Induction of apoptosis in human A549 cells assessed as early apoptosis cells level at 2 times antiproliferative IC50 incubated for 24 hrs by Annexin V-FITC/propidium iodide double staining based flow cytometry (reference value: 0.116%); format: functional
A549 [4] = assay: Antitumor activity against human A549 cells xenografted in Balb/ca-nu mouse assessed as tumor growth inhibition at 5 mg/kg, iv dosed every 3 days for total of 7 dosing rounds measured on day 14 after treatment; format: functional; details: read-out: TGI
Method in brief: (§1)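 A549 xenograft in mice, dosed by tail vein injection every 3 days; vehicle saline plus 0.2% Tween 80. n = 8 per treatment group, 6 in the vehicle group. Mean ± SE.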

A549 [5] = assay: Antitumor activity against human A549 cells xenografted in Balb/ca-nu mouse assessed as tumor growth inhibition at 5 mg/kg, iv dosed every 3 days for total of 7 dosing rounds measured on day 16 after treatment; format: functional; details: read-out: TGI; method in brief: as §1
A549 [6] = assay: Antitumor activity against human A549 cells xenografted in Balb/ca-nu mouse assessed as tumor growth inhibition at 5 mg/kg, iv dosed every 3 days for total of 7 dosing rounds measured on day 18 after treatment; format: functional; details: read-out: TGI; method in brief: as §1
A549 [7] = assay: Antitumor activity against human A549 cells xenografted in Balb/ca-nu mouse assessed as tumor growth inhibition at 10 mg/kg, iv dosed every 3 days for total of 7 dosing rounds measured on day 16 after treatment; format: functional; details: read-out: TGI; method in brief: as §1
Mus musculus = assay: Toxicity in human A549 cells xenografted Balb/ca-nu mouse assessed as effect on body weight at 2.5 to 10 mg/kg, iv dosed every 3 days for total of 7 dosing rounds measured on day 10 to day 20 after treatment; format: organism-based; parameters: dose 2.5-10 mg/kg, route intravenous; details: in vivo, 72 h; method in brief: as §1
A549 [8] = assay: Antitumor activity against human A549 cells xenografted in Balb/ca-nu mouse assessed as tumor growth inhibition at 10 mg/kg, iv dosed every 3 days for total of 7 dosing rounds measured on day 8 after treatment; format: functional, organism-based; parameters: dose 10 mg/kg; method in brief: as §1

SMILES: O=C(/C=C/c1cccc(Cl)c1)c1ccc(OCc2cn([C@H]3CC(=O)N4C[C@@H]5CCCN6CCC[C@@H]([C@H]56)[C@H]4C3)nn2)cc1O
- Activity (A549 [1]): 4.95%
- Activity (A549 [2]): 30.1%
- Activity (A549 [3]): 34.2%
- inhibition in vivo at 5 mg/kg (A549 [4]): 45.9%
- inhibition in vivo at 5 mg/kg (A549 [5]): 54.9%
- inhibition in vivo at 5 mg/kg (A549 [6]): 60.5%
- inhibition in vivo at 10 mg/kg (A549 [7]): 83.7%
- Activity (Mus musculus): Non-toxic
- TGI (A549 [8]): Active
